Assay results: ChEMBL document CHEMBL4706553, “Discovery of potent small molecule PROTACs targeting mutant EGFR” (Eur J Med Chem, 2020)
pIC50: −log10 of the molar value. Values belong to the compound of their own block, whether it stands above or below them. Activity calls are given as the source filed them.

How the values were obtained:
[1] = test system: von Hippel-Lindau disease tumor suppressor/Epidermal growth factor receptor (Homo sapiens), P00533+P40337 [UNDEFINED MUTATION]; assay: Protac activity at VHL/EGFR del19 mutant in human HCC827 cells assessed as maximal induction of EGFR degradation at 33 nM measured after 48 hrs by Western blot analysis; assay type: cell-based
How it was run: (§1)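 HCC827 cells seeded at 0.5–1 × 10⁶ per well, then treated at the stated concentrations for 48 h. EGFR by Western blot; n = 3. DC₅₀ (concentration giving 50% EGFR loss) by nonlinear regression, log(inhibitor) vs response.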

[2] = test system: von Hippel-Lindau disease tumor suppressor/Epidermal growth factor receptor (Homo sapiens), P00533+P40337 [UNDEFINED MUTATION]; assay: Protac activity at VHL/EGFR del19 mutant in human HCC827 cells assessed as induction of EGFR degradation at 33 nM measured after 24 hrs by Western blot analysis; assay type: cell-based
How it was run: (§2)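 HCC827 cells seeded at 0.5–1 × 10⁶ per well, grown 24 h, then treated at the stated concentrations for 24 h. EGFR^del19 level by Western blot with anti-EGFR antibody and β-actin loading control.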

[3] = test system: von Hippel-Lindau disease tumor suppressor/Epidermal growth factor receptor (Homo sapiens), P00533+P40337 [UNDEFINED MUTATION]; assay: Protac activity at VHL/EGFR del19 mutant in human HCC827 cells assessed as induction of EGFR degradation at 333 nM measured after 24 hrs by Western blot analysis; assay type: cell-based; how it was run: as §2
A-431 = assay: Antiproliferative activity against human A431 cells expressing wild type EGFR assessed as cell growth inhibition measured after 72 hrs by MTT assay; assay type: functional, cell-based; details: A-431, 72 h
How it was run: (§3)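 Cells were seeded at 3000–8000/well and allowed 24 h, then exposed to serial compound concentrations for 72 h. MTT (5 mg/mL stock in PBS) was added for 4 h, supernatant removed and DMSO added. IC50, defined as 50% growth inhibition, was derived by nonlinear regression (log inhibitor vs response).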

HCC827 = assay: Antiproliferative activity against human HCC827 cells expressing EGFR del19 mutant assessed as cell growth inhibition measured after 72 hrs by MTT assay; assay type: functional, cell-based; details: HCC827, 72 h
How it was run: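 HCC827 cells were kept in RPMI-1640 with 10% heat-inactivated FBS, 1% sodium pyruvate, 1% glutamine and 1% penicillin-streptomycin at 37 °C and 5% CO₂, seeded at 3000–8000/well and rested 24 h. Compounds were applied as a concentration series for 72 h. MTT (5 mg/mL stock in PBS) was given for 4 h, then medium was removed and DMSO added. IC50 came from nonlinear regression (log inhibitor vs response).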

[4] = test system: von Hippel-Lindau disease tumor suppressor/Epidermal growth factor receptor (Homo sapiens), P00533+P40337 [L858R,T790M]; assay: Protac activity at VHL/EGFR L858R/T790M mutant in human H1975 cells assessed as induction of degradation of EGFR at 333 nM incubated for 48 hrs measured after compound wash-out for 48 hrs by Western blot analysis; assay type: cell-based; details: NCI-H1975
How it was run: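 H1975 cells (RPMI-1640, 10% heat-inactivated FBS) exposed to 333 nM for 48 h. Medium then replaced with compound-free medium, and lysates collected at the stated times. EGFR read by Western blot; n = 2.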

[5] = test system: von Hippel-Lindau disease tumor suppressor/Epidermal growth factor receptor (Homo sapiens), P00533+P40337 [UNDEFINED MUTATION]; assay: Protac activity at VHL/EGFR del19 mutant in human HCC827 cells assessed as induction of EGFR degradation at 33 nM by Western blot analysis; assay type: cell-based; details: time 12-72 hrs, TDE = time-dependent effect
How it was run: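 Time course in HCC827 cells at 33 nM, with protein harvested at each stated time point. EGFR^del19 detected by Western blot.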

[6] = molecular target: von Hippel-Lindau disease tumor suppressor/Epidermal growth factor receptor (Homo sapiens, UniProt P00533+P40337, T790M/L858R); assay: Protac activity at VHL/EGFR L858R/T790M mutant in human H1975 cells assessed as induction of degradation of EGFR incubated for 48 hrs by Western blot analysis; assay type: cell-based; details: nci-h1975
How it was run: (§4)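 H1975 cells exposed to the stated concentrations for 48 h. EGFR by Western blot; n = 3. DC₅₀ by nonlinear regression, log(inhibitor) vs response.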

[7] = molecular target: T1, von Hippel-Lindau disease tumor suppressor/Epidermal growth factor receptor (Homo sapiens, UniProt P00533+P40337); assay: Protac activity at VHL/EGFR del19 mutant in human HCC827 cells assessed as induction of EGFR degradation measured after 48 hrs by Western blot analysis; assay type: cell-based; how it was run: as §1
[8] = test system: von Hippel-Lindau disease tumor suppressor/Epidermal growth factor receptor (Homo sapiens), P00533+P40337 [UNDEFINED MUTATION]; assay: Protac activity at VHL/EGFR del19 mutant in human HCC827 cells assessed as induction of EGFR degradation at 33 nM incubated for 24 hrs measured following drug wash-out for 24 hrs by Western blot analysis; assay type: cell-based
How it was run: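 HCC827 cells (RPMI-1640, 10% heat-inactivated FBS, 1% sodium pyruvate, 1% glutamine, 37 °C, 5% CO₂) treated at 33 nM for 24 h. Medium then replaced with compound-free medium, and protein harvested at the stated times. EGFR read by Western blot; n = 2.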

NCI-H1975 = assay: Antiproliferative activity against human H1975 cells expressing EGFR L858R/T790M mutant assessed as cell growth inhibition measured after 72 hrs by MTT assay; assay type: functional, cell-based; details: NCI-H1975, 72 h
How it was run: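 MTT assay on H1975 cells grown in RPMI-1640 with 10% heat-inactivated FBS and 1% penicillin-streptomycin at 37 °C and 5% CO₂. Cells were seeded at 3000–8000 per well and left 24 h, then exposed to a concentration series for 72 h. MTT (5 mg/mL stock in PBS) was added for 4 h, supernatant removed and formazan dissolved in DMSO. IC50 was fitted by nonlinear regression (log inhibitor vs response).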

[9] = test system: von Hippel-Lindau disease tumor suppressor/Epidermal growth factor receptor (Homo sapiens), P00533+P40337 [L858R,T790M]; assay: Protac activity at VHL/EGFR L858R/T790M mutant in human H1975 cells assessed as maximal induction of degradation of EGFR incubated for 48 hrs by Western blot analysis relative to control; assay type: cell-based; details: NCI-H1975; how it was run: as §4
HepG2 = assay: Antiproliferative activity against human HepG2 cells expressing VEGFR2 assessed as cell growth inhibition measured after 72 hrs by MTT assay; assay type: functional, cell-based; details: HepG2, 72 h; how it was run: as §3
[10] = test system: von Hippel-Lindau disease tumor suppressor/Epidermal growth factor receptor (Homo sapiens), P00533+P40337 [UNDEFINED MUTATION]; assay: Protac activity at VHL/EGFR del19 mutant in human HCC827 cells assessed as induction of EGFR degradation at 33 to 333 nM measured after 24 hrs by Western blot analysis; assay type: cell-based; details: dose 33-333 nM; how it was run: as §2
[11] = molecular target: T1, von Hippel-Lindau disease tumor suppressor/Epidermal growth factor receptor; assay: Protac activity at VHL/EGFR del19 mutant in human HCC827 cells assessed as induction of EGFR degradation measured after 24 hrs by Western blot analysis; assay type: cell-based; how it was run: as §2
[12] = test system: Protein cereblon/Epidermal growth factor receptor (Homo sapiens), P00533+Q96SW2 [UNDEFINED MUTATION]; assay: Protac activity at CRBN/EGFR del19 mutant in human HCC827 cells assessed as induction of EGFR degradation at 333 nM measured after 24 hrs by Western blot analysis; assay type: cell-based; how it was run: as §2
[13] = test system: Protein cereblon/Epidermal growth factor receptor (Homo sapiens), P00533+Q96SW2 [UNDEFINED MUTATION]; assay: Protac activity at CRBN/EGFR del19 mutant in human HCC827 cells assessed as induction of EGFR degradation at 33 nM measured after 24 hrs by Western blot analysis; assay type: cell-based; how it was run: as §2

Structure (SMILES): Cc1ncsc1-c1ccc(CNC(=O)[C@@H]2C[C@@H](O)CN2C(=O)[C@@H](NC(=O)CCCCCCCN2CCN(c3ccc(Nc4ncc5nc(Nc6ccccc6)n(C6CCCC6)c5n4)cc3)CC2)C(C)(C)C)cc1
- Emax [1]: 74.8%
- Activity [2]: Active
- Activity [3]: inactive
- pIC50 (A-431): 6.48
- pIC50 (HCC827): 9.12
- Activity [4]: Active
- Activity [5]: Tde
- DC50 [6]: 0.151 µM
- DC50 [7]: 0.00354 µM
- Activity [8]: Active
- pIC50 (NCI-H1975): 6.01
- Emax [9]: 80.3%
- pIC50 (HepG2): < 5.30

Structure (SMILES): Cc1ncsc1-c1ccc(CNC(=O)[C@@H]2C[C@@H](O)CN2C(=O)[C@@H](NCCOCCOCCOCCOCCN2CCN(c3ccc(Nc4ncc5nc(Nc6ccccc6)n(C6CCCC6)c5n4)cc3)CC2)C(C)(C)C)cc1
- Activity [10]: inactive
- pIC50 (HCC827): 7.21
- pIC50 (NCI-H1975): 5.54
- pIC50 (HepG2): < 5.30

Structure (SMILES): COc1cc2ncnc(Nc3ccc(F)c(Cl)c3)c2cc1OCCCCCOCCOCCC(=O)N[C@H](C(=O)N1C[C@H](O)C[C@H]1C(=O)NCc1ccc(-c2scnc2C)cc1)C(C)(C)C
- DC50 [11]: 0.0117 µM

Structure (SMILES): CN(CCOCCOCCN1CCN(c2ccc(Nc3ncc4nc(Nc5ccccc5)n(C5CCCC5)c4n3)cc2)CC1)CC(=O)Nc1cccc2c1CN(C1CCC(=O)NC1=O)C2=O (centres undefined)
- Activity [12]: inactive
- Activity [13]: Active
- pIC50 (A-431): 5.57
- pIC50 (HCC827): 8.86
- pIC50 (NCI-H1975): 5.92
- pIC50 (HepG2): < 5.30

- pIC50 (A-431): 6.79
- pIC50 (HCC827): 9.09
- pIC50 (NCI-H1975): 6.37
- pIC50 (HepG2): < 5.30
Structure (SMILES): CN1CCN(c2ccc(Nc3ncc4nc(Nc5ccccc5)n(C5CCCC5)c4n3)cc2)CC1

Structure (SMILES): O=C1CCC(N2Cc3c(NC(=O)CCCCCCN4CCN(c5ccc(Nc6ncc7nc(Nc8ccccc8)n(C8CCCC8)c7n6)cc5)CC4)cccc3C2=O)C(=O)N1 (centres undefined)
- Activity [12]: inactive
- Activity [13]: Active
- pIC50 (A-431): 6.66
- pIC50 (HCC827): 8.85
- pIC50 (NCI-H1975): 5.03
- pIC50 (HepG2): < 5.30
